KCNK9 inh = KCNK9 potassium channel inhibitors, primary screen, HEK293 cells, thallium flux | FluxOR thallium flux fluorescence; hits give low values | AID 488922, 2010 | 310,000 compounds, 1.2% hits | B-score at 10 µM;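 active means ratio B-score over 3 SD below the library mean, with starting fluorescence within 5 SD of its mean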;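 further: negative B-score means less thallium flux so channel inhibition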
Kir21 block = inhibitors of mouse Kir2.1 inward-rectifier potassium channel. HEK293-Kir2.1, FluxOR thallium flux fluorescence; hits give low values. B-score at 10 µM. 310,000 compounds, 0.85% hits;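 active means fluorescence ratio B-score at or below minus 3 SD of library scores, with starting-brightness B-score within 2 SD, cut at about -4.2 in these data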;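 further: channel flux triggered by added potassium and thallium sulfate stimulus; B-score of peak minus minimum fluorescence over baseline after thallium stimulus; more negative B-score means stronger Kir2.1 block with less thallium influx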
KCNK3 inh = human KCNK3 channel inhibitors, primary screen, CHO cells, FluxOR thallium flux, B-score. Potassium channel subfamily K member 3 (Homo sapiens), O14649. FluxOR fluorescence; hits give low values. B-score at 10 µM. 340,000 compounds, 0.84% hits. AID 602410, 2012;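 active means B-score under library mean minus 4 SD, starting fluorescence ratio at most library mean plus 5 SD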;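 further: more negative B-score means stronger inhibition of thallium flux through KCNK3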
hERG rescue = hERG rescue from dofetilide block, primary screen, cell-based, CHO-hERG, FluxOR thallium flux, dofetilide IC70; 310,000 compounds, 0.51% hits; AID 1511, 2009; Voltage-gated inwardly rectifying potassium channel KCNH2 (Homo sapiens), Q12809; activation (rescue from dofetilide block), less the hit threshold, % at 10 µM; dofetilide IC70 present;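 active means activation above the mean of controls blocked by dofetilide plus 5 SD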;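 further: thallium influx through hERG after potassium depolarization seen as dye fluorescence rise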
Target sequence (Q12809 whole entry, looked up): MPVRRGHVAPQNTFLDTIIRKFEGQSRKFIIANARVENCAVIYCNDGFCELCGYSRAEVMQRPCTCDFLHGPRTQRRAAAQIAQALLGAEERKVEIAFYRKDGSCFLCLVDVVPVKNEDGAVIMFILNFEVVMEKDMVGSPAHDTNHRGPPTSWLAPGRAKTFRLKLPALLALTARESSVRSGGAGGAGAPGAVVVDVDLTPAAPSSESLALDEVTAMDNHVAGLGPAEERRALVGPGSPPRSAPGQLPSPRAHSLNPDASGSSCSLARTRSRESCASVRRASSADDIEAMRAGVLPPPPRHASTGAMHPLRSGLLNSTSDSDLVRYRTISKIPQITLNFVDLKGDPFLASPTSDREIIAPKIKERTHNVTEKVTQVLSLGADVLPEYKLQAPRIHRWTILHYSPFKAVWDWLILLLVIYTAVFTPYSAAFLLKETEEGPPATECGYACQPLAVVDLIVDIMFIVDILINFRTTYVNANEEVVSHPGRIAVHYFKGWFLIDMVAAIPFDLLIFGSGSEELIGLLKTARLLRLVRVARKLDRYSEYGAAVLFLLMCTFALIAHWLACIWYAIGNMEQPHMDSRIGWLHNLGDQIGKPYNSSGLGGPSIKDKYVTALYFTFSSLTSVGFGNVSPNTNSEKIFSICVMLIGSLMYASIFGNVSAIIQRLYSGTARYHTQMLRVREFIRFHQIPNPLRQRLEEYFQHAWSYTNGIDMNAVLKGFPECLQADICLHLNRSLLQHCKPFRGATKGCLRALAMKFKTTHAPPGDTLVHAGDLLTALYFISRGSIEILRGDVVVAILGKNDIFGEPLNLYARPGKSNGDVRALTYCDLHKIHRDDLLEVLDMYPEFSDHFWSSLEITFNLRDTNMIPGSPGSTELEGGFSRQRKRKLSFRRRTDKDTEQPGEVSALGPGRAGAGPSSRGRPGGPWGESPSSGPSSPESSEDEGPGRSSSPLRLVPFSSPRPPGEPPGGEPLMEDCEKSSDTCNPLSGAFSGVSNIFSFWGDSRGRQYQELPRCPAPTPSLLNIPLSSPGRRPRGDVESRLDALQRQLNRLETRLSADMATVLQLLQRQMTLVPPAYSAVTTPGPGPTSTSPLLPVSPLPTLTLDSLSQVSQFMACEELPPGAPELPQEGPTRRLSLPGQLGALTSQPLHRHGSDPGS
KCNQ1 inh = inhibitors of human KCNQ1 channel, primary screen, cell-based, thallium flux, high-throughput. Potassium voltage-gated channel subfamily KQT member 1 (Homo sapiens), P51787. CHO-K1 KCNQ1, FluxOR thallium flux fluorescence; hits give high values. B-score at 10 µM. 310,000 compounds, 1.3% hits;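 active means compounds whose thallium flux B-score, printed positive for inhibition, exceeds three library SD while starting fluorescence stays within three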;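 further: channel opened by potassium depolarization with thallium stimulus after 20 min compound exposure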
KCNQ1 act = potentiators or activators of KCNQ1 channel, primary screen, cell-based, thallium flux, high-throughput; 310,000 compounds, 0.35% hits; AID 2648, 2010; B-score at 10 µM; CHO-K1 KCNQ1, thallium flux FluxOR fluorescence; hits give high values; Potassium voltage-gated channel subfamily KQT member 1 (Homo sapiens), P51787;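 active means fluorescence ratio B-score, a plate-corrected score, at least three library SD, with initial intensity B-score within 5 SD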
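Material: CHO-K1 cells stably expressing KCNQ1. Medium: assay buffer for compound exposure, DMSO matched across wells. Reagent: K+/Tl+ depolarizing stimulus. Compound dosing: single-concentration screen. Times: 37 °C overnight plating, 90-min dark dye load, 20-min compound pretreatment. Technique: FluxOR Tl+ flux fluorescence.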
Of the large screens only hits and unclear results are named; the others gave an inactive call. Hits are enriched below; roughly 3.7% of the tested compounds scored in any of these assays.

CCCCCCCN1C(Nc2ccccc2)=NC[C@@H]1CC(C)C	Kir21 block -4.86, KCNQ1 inh 7
COc1cc(C2c3cc(O)c(OC)cc3CC(C(=O)O)C2CO)ccc1O (stereo unspecified)	none (no result: KCNK9 inh, Kir21 block, hERG rescue, KCNQ1 inh, KCNQ1 act)
CCc1ccc(S(=O)(=O)NCCc2cn3ccc(C)cc3n2)s1	Kir21 block -8.85
COc1ccc(-c2nc(CSCC(=O)NCCC3=CCCCC3)c(C)o2)cc1OC	Kir21 block -5.06
O=C(Cn1nc(C(=O)O)c2ccccc2c1=O)Nc1cccc(S(=O)(=O)N2CCCCC2)c1	none (no result: KCNK9 inh, Kir21 block, hERG rescue, KCNQ1 inh, KCNQ1 act)
O=[N+]([O-])c1cc(Br)c(O)c(/C=N/Nc2nnnn2-c2cccc3ccccc23)c1	KCNQ1 inh 7
Cc1ccccc1NC(=O)c1ccc(Cn2cc([N+](=O)[O-])cn2)o1	none
COc1ccccc1C(=O)NCC(=O)N/N=C/c1cc(Br)ccc1OCc1ccccc1	KCNK9 inh -7.6
COc1ccc(N2C(=O)C(CC(=O)Nc3ccc(F)cc3)N(CCc3ccc(OC)c(OC)c3)C2=O)cc1 (stereo unspecified)	none
CCCN1CCC(=O)N(CCSc2ccccc2)CC1	none
Clc1ccc(/C(Cc2nc3ccccc3[nH]2)=N\Nc2ccccc2)cc1	KCNK9 inh -7.2, KCNQ1 inh 9
CSc1nnc(N2C(=O)C(O)=C(C(=O)c3ccco3)C2c2cccc(Cl)c2)s1 (stereo unspecified)	KCNQ1 inh 9
c1ccc2c(c1)oc1c(N3CCOCC3)ncnc12	none
O=[N+]([O-])c1c(Nc2ccccn2)cc(Cl)c2nonc12	KCNK9 inh -6.9, KCNQ1 inh 11
O=C(Nc1cccc(NC(=O)c2ccco2)c1)c1ccccc1	KCNK9 inh -7.6
Cc1cccc(NC(=S)N/C(=N/S(=O)(=O)c2ccccc2)c2ccccc2)c1	hERG rescue 5.2
CCN1c2ccccc2-c2nc3ccccc3n2C1c1ccccn1 (stereo unspecified)	KCNK3 inh -10
COc1cc(NC(=S)N2CCN(CCO)CC2)cc(OC)c1	none
Cc1nnc(NC(=O)C2CCCN(S(=O)(=O)c3ccccc3C(F)(F)F)C2)s1 (stereo unspecified)	hERG rescue 15
CC(C)CC(COCc1ccc(Cl)cc1)N1CCN(C(=O)c2ccc(Cl)cc2Cl)CCC1=O (stereo unspecified)	none
O=C(NNC(=S)NC(=O)c1sc2ccccc2c1Cl)c1ccc(Cl)cc1	hERG rescue 43.8, KCNQ1 act 62
COc1ccccc1-c1coc2c(CN(C)C)c(O)ccc2c1=O	none
O=C(OCC(=O)N1CCCc2ccccc21)c1cccc(S(=O)(=O)N2CCOCC2)c1	none
Oc1ccc(C=NN=C2c3ccccc3-c3ccccc32)c(O)c1	KCNK3 inh -8.78 (no result: KCNK9 inh, Kir21 block, hERG rescue, KCNQ1 inh, KCNQ1 act)
COc1ccc2oc(C(=O)Nc3nccs3)c(C)c2c1	KCNK9 inh -7.9
C/C(=N/NC(=O)NC12CC3CC(CC(C3)C1)C2)c1ccccc1	none
COc1cccc(CNCc2ccc(SC)cc2)c1OC	none
Cc1ccccc1CN1C(=O)c2ccccc2Sc2ccc(C(=O)NCCN3CCOCC3)cc21	none
COc1cccc(C2(O)CCN(C(=O)C3CCC3)CC2)c1	hERG rescue 4.8
COc1cc(NC(=O)N[C@@H](Cc2c[nH]c3ccccc23)C(=O)O)c(C(=O)O)cc1OC	none
CCOC(=O)C1=C(C)N(CC(C)C)C(=O)C1	none
Cc1ccc([N+](=O)[O-])cc1S(=O)(=O)Nc1ccc(C(=O)NCC2CCCO2)cc1 (stereo unspecified)	none (no result: KCNK9 inh, Kir21 block, hERG rescue, KCNQ1 inh, KCNQ1 act)
Cc1nn(Cc2ccc(C(=O)NC3CCCCC3)o2)c(C)c1Br	KCNQ1 inh 6
Cc1ccc(S(=O)(=O)c2c(N)n(NC(=O)c3ccccc3C)c3nc4ccccc4nc23)cc1	KCNK3 inh -8.8
CCCn1c(O)c(N=NC(=O)c2ccco2)c2ccccc21	hERG rescue 60
COc1ccc(N2CCN(CC(O)COCCOc3ccc(Br)cc3)CC2)cc1 (stereo unspecified)	Kir21 block -4.3
CCC1(C)CC(CCNS(=O)(=O)c2ccc(C)cc2)(c2ccc(C)cc2)CCO1 (stereo unspecified)	none
COc1cccc(N(CC(=O)NC2CCCCC2)C(=O)Cn2nnc(-c3ccc(C)o3)n2)c1	none
CN(CCOc1cccc(C(F)(F)F)c1)Cc1ccccc1	none
Cc1nn(-c2ccccc2)nc1C(=O)NNC(=O)c1cccc2ccccc12	KCNQ1 act 15
CN(CC(=O)Nc1ccc(OC(F)(F)F)cc1)C1CCCCC1	none
O=C(c1noc2c1CSc1ccccc1-2)N1CCN(c2ccc(Cl)cc2)CC1	none
COc1nc(-c2ccccc2)cc(C(F)(F)F)n1	hERG rescue 4.7
Cc1cccc(CN(CC(=O)N/N=C/c2ccco2)S(=O)(=O)c2ccc(Cl)cc2)c1	KCNQ1 inh 9
CC(NC(=O)NC1CCCCC1)c1ccc2c(c1)OCO2 (stereo unspecified)	hERG rescue 11
COc1ccc(C(c2c(NC(=O)c3ccco3)sc(C)c2C)N2CCOCC2)cc1OC (stereo unspecified)	KCNK3 inh -9.7 (no result: KCNK9 inh, Kir21 block, hERG rescue, KCNQ1 inh, KCNQ1 act)
COc1ccc(CN2CCNC(=O)C2CC(=O)N(C)Cc2ccon2)c(OC)c1 (stereo unspecified)	KCNQ1 inh 6
COc1ccc(CCNCC(O)c2ccccc2)cc1 (stereo unspecified)	Kir21 block -4.9
Cc1onc(-c2ccccc2Cl)c1C(=O)Nc1nnc(-c2cccc([N+](=O)[O-])c2)s1	KCNQ1 inh 11
Cc1c(C=O)c2ccccn2c1C(=O)c1cccc([N+](=O)[O-])c1	none
CCOc1ccc(OCCNCc2ccc(OC(C)C(=O)N(C)C)c(OCC)c2)cc1 (stereo unspecified)	none
COc1ccc(CN(CC(=O)NCc2ccccc2)C(=O)CCC(=O)Nc2nccs2)cc1	none
CC(C)c1ccc(NC(=O)c2cc(S(=O)(=O)N3CCCCC3)c[nH]2)cc1	none
CN1CCN(S(=O)(=O)Cc2ccc(Cl)cc2)CC1	none
Cc1ccc(NC(=O)NC(=O)COc2c(F)c(F)cc(F)c2F)c(C)c1	none (no result: KCNK9 inh, Kir21 block, hERG rescue, KCNQ1 inh, KCNQ1 act)
CCOC(=O)CCCCCC(=O)Nc1ccc2c(c1)C(=O)N([C@H](C)CO)C[C@@H](C)[C@H](CN(C)Cc1ccc3c(c1)OCO3)O2	none (no result: KCNK9 inh, Kir21 block, hERG rescue, KCNQ1 inh, KCNQ1 act)
CCOc1cc(S(=O)(=O)NCc2ccccn2)c(C)cc1C	Kir21 block -4.71 (no result: KCNK3 inh)
Cc1cccc(NCCC(=O)c2ccc([N+](=O)[O-])cc2)c1C	hERG rescue 4.7
O=C(/C=C/c1ccc(Br)cc1)N1CCN(c2cccc(C(F)(F)F)c2)CC1	KCNQ1 inh 7
N/C(=N\OC(=O)c1cccc(F)c1)c1cccc([N+](=O)[O-])c1	none
CCOc1ccc(/C=C2\CCCc3c2nc2ccccc2c3C(=O)O)cc1OC	KCNQ1 inh 19
